# Assay results reported in PMC10783423 (Medicine, 2024).
# Ends that are not written are not given here.
# Molecular target: Human thrombin (Homo sapiens, UniProt P00734)
# Assay: Thrombin inhibitory assay with chromogenic substrate S-2238
# Assay type: biochemical
# Summary of the method: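 Human thrombin (2 U/mL working solution) premixed with test peptide at a range of concentrations. Chromogenic substrate S-2238 (1 mM solution) then added; blanks received buffer instead. All components were in 50 mM Tris-HCl, pH 7.5. Reaction ran 5 min at 37°C, with absorbance read at 375 nm. IC50 was taken as the peptide concentration giving 50% thrombin inhibition.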
row,Substance,IC50
1,FVEIQAL [FVEIQAL],530 µM
2,EVVNQ [P2],4.35 µM
3,FFQQSGG [FFQQSGG],2670 µM
4,SLVTKVS [SLVTKVS],4350 µM
5,AEGYA [P1],0.53 µM
6,FASRW [P5],2.67 µM
